# According to ChEMBL document CHEMBL1124057, “Synthesis of arginine-vasopressins, modified in positions 1 and 2, as antagonists of the vasopressor response to the parent hormone” (J Med Chem, 1988):
# *1 amine or outer side, *2 acyl side, *3 side chain or, on linkers, in order; H or OH if unused. Where a SMILES comes first, the peptide text is derived from it. Bridges are numbered along the chain shown (N, C = ends). [ ]: non-standard residue; d: D form. X9 = O=C(CC1(S[*:3])CCC(c2ccccc2)CC1)[C@H](Cc1ccc(O)cc1)N([C@@H](Cc1ccccc1)C(=O)[*:2])[*:1]; X5 = CN1CCC(CC(=O)[C@H](Cc2ccc(O)cc2)N([C@@H](Cc2ccccc2)C(=O)[*:2])[*:1])(S[*:3])CC1; X8 = CC1CCC(CC(=O)[C@H](Cc2ccc(O)cc2)N([C@@H](Cc2ccccc2)C(=O)[*:2])[*:1])(S[*:3])CC1; X1 = CC(C)(C)C1CCC(CC(=O)[*:1])(S[*:2])CC1; X4 = O=C(CC1(S[*:2])CCC(c2ccccc2)CC1)[*:1]; X2 = CC1CCC(CC(=O)[*:1])(S[*:2])CC1; X3 = CN1CCC(CC(=O)[*:1])(S[*:2])CC1; X6 = O=C(CC1(S[*:2])CCCCC1)[*:1]
# Legend:
# Rattus norvegicus [1] = test: Antidiuretic potency was tested in rat by intravenous injection and the change of conductivity of secreted urine was measured (antagonistic experiment); assay type: functional
# In short: (§1)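 Antidiuretic assay in anesthetized female Sprague-Dawley rats, with compounds given by intravenous injection. The change in conductivity of secreted urine was the effect parameter in both agonist and antagonist runs. Arginine-vasopressin (408 IU/mg) was the standard for agonism and the agonist in antagonism runs.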
# Rattus norvegicus [2] = test: Antidiuretic potency was tested in rat by intravenous injection and the change of conductivity of secreted urine was measured (agonistic experiment); assay type: functional; in short: as §1
# Rattus norvegicus [3] = organism: Rattus norvegicus; test: Antagonist activity expressed as the effective dose that reduces the response to 2x units to equal response to 1x units of agonist (vasopressor assay); assay type: functional
# In short: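 Vasopressor antagonism measured in anesthetized, dibenamine-treated rats, with arginine-vasopressin (408 IU/mg) as the challenging agonist. Potency is given as the effective dose (ED), the antagonist dose in nmol/kg body weight.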
# Rattus norvegicus [4] = test: Agonistic activity was determined according to a four-point dosage schedule in anesthetized rat (vasopressor assay); assay type: functional
# Rattus norvegicus [5] = test: Antidiuretic potency was tested in rat by intravenous injection and the change of conductivity of secreted urine was measured (antagonistic experiment); Weak, inconsistent; assay type: functional, organism-based; in short: as §1
# [6] = The time for complete recovery of the AVP effect was measured; assay type: ADME
SMILES,Agonism (Rattus norvegicus [2]),ED (Rattus norvegicus [3]),Agonism (Rattus norvegicus [4]),Time [6],other results
CN1CCC2(CC1)CC(=O)[C@H](Cc1ccc(O)cc1)N[C@@H](Cc1ccccc1)C(=O)N[C@@H](CCC(N)=O)C(=O)N[C@@H](CC(N)=O)C(=O)N[C@H](C(=O)N1CCC[C@H]1C(=O)N[C@@H](CCCN=C(N)N)C(=O)NCC(N)=O)CSS2 (H-[X5]QNCPRG-NH2; disulfide 1-4),0.87 IU mg-1,0 nmol/kg,0.4 IU mg-1,–,Antagonism (Rattus norvegicus [1]): 0
CC1CCC2(CC1)CC(=O)[C@H](Cc1ccc(O)cc1)N[C@@H](Cc1ccccc1)C(=O)N[C@@H](CCC(N)=O)C(=O)N[C@@H](CC(N)=O)C(=O)N[C@H](C(=O)N1CCC[C@H]1C(=O)N[C@@H](CCCN=C(N)N)C(=O)NCC(N)=O)CSS2 (some centres undefined) (H-[X8]QNCPRG-NH2; disulfide 1-4),–,–,–,–,Antagonism (Rattus norvegicus [5]): Weak
NC(=O)CC[C@@H]1NC(=O)[C@H](Cc2ccccc2)N[C@@H](Cc2ccc(O)cc2)C(=O)CC2(CCC(c3ccccc3)CC2)SSC[C@@H](C(=O)N2CCC[C@H]2C(=O)N[C@@H](CCCN=C(N)N)C(=O)NCC(N)=O)NC(=O)[C@H](CC(N)=O)NC1=O (some centres undefined) (H-[X9]QNCPRG-NH2; disulfide 1-4),–,–,–,–,Antagonism (Rattus norvegicus [5]): Weak
COc1ccc(C[C@@H]2NC(=O)CC3(CCC(C(C)(C)C)CC3)SSC[C@@H](C(=O)N3CCC[C@H]3C(=O)N[C@@H](CCCN=C(N)N)C(=O)NCC(N)=O)NC(=O)[C@H](CC(N)=O)NC(=O)[C@H](CCC(N)=O)NC(=O)[C@H](Cc3ccccc3)NC2=O)cc1 (some centres undefined) (Y(Me)FQNCPRG-NH2; linker N-5 via X1) [listing 1 of 2 here],–,–,–,> 115 min,–
COc1ccc(C[C@@H]2NC(=O)CC3(CCC(C(C)(C)C)CC3)SSC[C@@H](C(=O)N3CCC[C@H]3C(=O)N[C@@H](CCCN=C(N)N)C(=O)NCC(N)=O)NC(=O)[C@H](CC(N)=O)NC(=O)[C@H](CCC(N)=O)NC(=O)[C@H](Cc3ccccc3)NC2=O)cc1 (some centres undefined) (Y(Me)FQNCPRG-NH2; linker N-5 via X1) [listing 2 of 2 here],0.095 IU mg-1,1 nmol/kg,0 IU mg-1,–,Antagonism (Rattus norvegicus [1]): 0
COc1ccc(C[C@@H]2NC(=O)CC3(CCC(C)CC3)SSC[C@@H](C(=O)N3CCC[C@H]3C(=O)N[C@@H](CCCN=C(N)N)C(=O)NCC(N)=O)NC(=O)[C@H](CC(N)=O)NC(=O)[C@H](CCC(N)=O)NC(=O)[C@H](Cc3ccccc3)NC2=O)cc1 (some centres undefined) (Y(Me)FQNCPRG-NH2; linker N-5 via X2) [listing 1 of 2 here],–,–,–,> 140 min,–
COc1ccc(C[C@@H]2NC(=O)CC3(CCC(C)CC3)SSC[C@@H](C(=O)N3CCC[C@H]3C(=O)N[C@@H](CCCN=C(N)N)C(=O)NCC(N)=O)NC(=O)[C@H](CC(N)=O)NC(=O)[C@H](CCC(N)=O)NC(=O)[C@H](Cc3ccccc3)NC2=O)cc1 (some centres undefined) (Y(Me)FQNCPRG-NH2; linker N-5 via X2) [listing 2 of 2 here],0.7 IU mg-1,1.5 nmol/kg,0 IU mg-1,–,Antagonism (Rattus norvegicus [1]): 0
COc1ccc(C[C@@H]2NC(=O)CC3(CCN(C)CC3)SSC[C@@H](C(=O)N3CCC[C@H]3C(=O)N[C@@H](CCCN=C(N)N)C(=O)NCC(N)=O)NC(=O)[C@H](CC(N)=O)NC(=O)[C@H](CCC(N)=O)NC(=O)[C@H](Cc3ccccc3)NC2=O)cc1 (Y(Me)FQNCPRG-NH2; linker N-5 via X3) [listing 1 of 2 here],–,–,–,110 min,–
COc1ccc(C[C@@H]2NC(=O)CC3(CCN(C)CC3)SSC[C@@H](C(=O)N3CCC[C@H]3C(=O)N[C@@H](CCCN=C(N)N)C(=O)NCC(N)=O)NC(=O)[C@H](CC(N)=O)NC(=O)[C@H](CCC(N)=O)NC(=O)[C@H](Cc3ccccc3)NC2=O)cc1 (Y(Me)FQNCPRG-NH2; linker N-5 via X3) [listing 2 of 2 here],0.23 IU mg-1,3.6 nmol/kg,0 IU mg-1,–,–
COc1ccc(C[C@@H]2NC(=O)CC3(CCC(c4ccccc4)CC3)SSC[C@@H](C(=O)N3CCC[C@H]3C(=O)N[C@@H](CCCN=C(N)N)C(=O)NCC(N)=O)NC(=O)[C@H](CC(N)=O)NC(=O)[C@H](CCC(N)=O)NC(=O)[C@H](Cc3ccccc3)NC2=O)cc1 (some centres undefined) (Y(Me)FQNCPRG-NH2; linker N-5 via X4) [listing 1 of 2 here],–,–,–,> 180 min,–
COc1ccc(C[C@@H]2NC(=O)CC3(CCC(c4ccccc4)CC3)SSC[C@@H](C(=O)N3CCC[C@H]3C(=O)N[C@@H](CCCN=C(N)N)C(=O)NCC(N)=O)NC(=O)[C@H](CC(N)=O)NC(=O)[C@H](CCC(N)=O)NC(=O)[C@H](Cc3ccccc3)NC2=O)cc1 (some centres undefined) (Y(Me)FQNCPRG-NH2; linker N-5 via X4) [listing 2 of 2 here],1.6 IU mg-1,2 nmol/kg,0 IU mg-1,–,–
COc1ccc(C[C@@H]2NC(=O)CC3(CCCCC3)SSC[C@@H](C(=O)N3CCC[C@H]3C(=O)N[C@@H](CCCN=C(N)N)C(=O)NCC(N)=O)NC(=O)[C@H](CC(N)=O)NC(=O)[C@H](CCC(N)=O)NC(=O)[C@H](Cc3ccccc3)NC2=O)cc1 (Y(Me)FQNCPRG-NH2; linker N-5 via X6) [listing 1 of 2 here],–,–,–,126 min,–
COc1ccc(C[C@@H]2NC(=O)CC3(CCCCC3)SSC[C@@H](C(=O)N3CCC[C@H]3C(=O)N[C@@H](CCCN=C(N)N)C(=O)NCC(N)=O)NC(=O)[C@H](CC(N)=O)NC(=O)[C@H](CCC(N)=O)NC(=O)[C@H](Cc3ccccc3)NC2=O)cc1 (Y(Me)FQNCPRG-NH2; linker N-5 via X6) [listing 2 of 2 here],–,–,0 IU mg-1,–,–
CC(C)(C)C1CCC2(CC1)CC(=O)N[C@@H](Cc1ccc(O)cc1)C(=O)N[C@@H](Cc1ccccc1)C(=O)N[C@@H](CCC(N)=O)C(=O)N[C@@H](CC(N)=O)C(=O)N[C@H](C(=O)N1CCC[C@H]1C(=O)N[C@@H](CCCN=C(N)N)C(=O)NCC(N)=O)CSS2 (some centres undefined) (YFQNCPRG-NH2; linker N-5 via X1) [listing 1 of 2 here],–,–,–,125 min,–
CC(C)(C)C1CCC2(CC1)CC(=O)N[C@@H](Cc1ccc(O)cc1)C(=O)N[C@@H](Cc1ccccc1)C(=O)N[C@@H](CCC(N)=O)C(=O)N[C@@H](CC(N)=O)C(=O)N[C@H](C(=O)N1CCC[C@H]1C(=O)N[C@@H](CCCN=C(N)N)C(=O)NCC(N)=O)CSS2 (some centres undefined) (YFQNCPRG-NH2; linker N-5 via X1) [listing 2 of 2 here],0.13 IU mg-1,2 nmol/kg,0.04 IU mg-1,–,Antagonism (Rattus norvegicus [1]): 0
CC1CCC2(CC1)CC(=O)N[C@@H](Cc1ccc(O)cc1)C(=O)N[C@@H](Cc1ccccc1)C(=O)N[C@@H](CCC(N)=O)C(=O)N[C@@H](CC(N)=O)C(=O)N[C@H](C(=O)N1CCC[C@H]1C(=O)N[C@@H](CCCN=C(N)N)C(=O)NCC(N)=O)CSS2 (some centres undefined) (YFQNCPRG-NH2; linker N-5 via X2) [listing 1 of 2 here],–,–,–,214 min,–
CC1CCC2(CC1)CC(=O)N[C@@H](Cc1ccc(O)cc1)C(=O)N[C@@H](Cc1ccccc1)C(=O)N[C@@H](CCC(N)=O)C(=O)N[C@@H](CC(N)=O)C(=O)N[C@H](C(=O)N1CCC[C@H]1C(=O)N[C@@H](CCCN=C(N)N)C(=O)NCC(N)=O)CSS2 (some centres undefined) (YFQNCPRG-NH2; linker N-5 via X2) [listing 2 of 2 here],0.14 IU mg-1,1.04 nmol/kg,0 IU mg-1,–,–
NC(=O)CC[C@@H]1NC(=O)[C@H](Cc2ccccc2)NC(=O)[C@H](Cc2ccc(O)cc2)NC(=O)CC2(CCC(c3ccccc3)CC2)SSC[C@@H](C(=O)N2CCC[C@H]2C(=O)N[C@@H](CCCN=C(N)N)C(=O)NCC(N)=O)NC(=O)[C@H](CC(N)=O)NC1=O (some centres undefined) (YFQNCPRG-NH2; linker N-5 via X4) [listing 1 of 2 here],–,–,–,> 180 min,–
NC(=O)CC[C@@H]1NC(=O)[C@H](Cc2ccccc2)NC(=O)[C@H](Cc2ccc(O)cc2)NC(=O)CC2(CCC(c3ccccc3)CC2)SSC[C@@H](C(=O)N2CCC[C@H]2C(=O)N[C@@H](CCCN=C(N)N)C(=O)NCC(N)=O)NC(=O)[C@H](CC(N)=O)NC1=O (some centres undefined) (YFQNCPRG-NH2; linker N-5 via X4) [listing 2 of 2 here],0.44 IU mg-1,2 nmol/kg,0 IU mg-1,–,–
